Results from ChEMBL document CHEMBL3108721, “4,4'-Unsymmetrically substituted 3,3'-biphenyl alpha helical proteomimetics as potential coactivator binding inhibitors” (Bioorg Med Chem, 2014).

Tests used:
[1] = target: T1, Estrogen receptor (Homo sapiens) (UniProt P03372); assay: Competitive inhibition of ER-alpha (unknown origin)-GRIP1 interaction expressed in human HepG2 cells assessed as change in reporter gene activity after 40 hrs relative to control; type: cell-based; parameters: concentration or dose not given beside the values
T1 sequence (whole entry): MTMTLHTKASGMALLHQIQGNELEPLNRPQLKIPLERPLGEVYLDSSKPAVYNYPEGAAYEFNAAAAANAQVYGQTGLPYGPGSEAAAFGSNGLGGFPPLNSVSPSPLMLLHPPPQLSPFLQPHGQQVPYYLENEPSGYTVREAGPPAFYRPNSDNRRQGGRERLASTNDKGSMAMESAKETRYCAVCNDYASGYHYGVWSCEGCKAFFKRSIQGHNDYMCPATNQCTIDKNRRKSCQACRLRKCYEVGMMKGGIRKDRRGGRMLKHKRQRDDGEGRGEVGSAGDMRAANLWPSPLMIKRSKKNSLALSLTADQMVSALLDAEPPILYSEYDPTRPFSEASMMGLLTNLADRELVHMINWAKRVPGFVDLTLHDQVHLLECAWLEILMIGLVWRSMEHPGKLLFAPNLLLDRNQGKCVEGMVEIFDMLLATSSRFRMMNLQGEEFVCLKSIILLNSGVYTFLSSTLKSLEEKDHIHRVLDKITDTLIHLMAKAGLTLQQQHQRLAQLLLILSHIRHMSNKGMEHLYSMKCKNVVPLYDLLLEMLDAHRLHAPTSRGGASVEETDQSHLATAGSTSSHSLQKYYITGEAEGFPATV
In short: (§1)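 HepG2 cells transfected with VP16-ERα, Gal4-DBD-fused GRIP1 LxxLL2 peptide and 5xGal4Luc3 reporter. […] Scored as >50% decrease or increase at <20, 20–50 or >50 μM, or <20% change. 4-hydroxytamoxifen as antagonist control. Cell death and precipitation flagged.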

[2] = target: T1, Estrogen receptor (Homo sapiens); assay: Competitive inhibition of ER-alpha (unknown origin)-GRIP1 interaction expressed in human HepG2 cells assessed as change in reporter gene activity after 40 hrs in presence of estradiol relative to control; type: cell-based; parameters: concentration or dose not given beside the values; in short: as §1
[3] = target: T1, Estrogen receptor (Homo sapiens); assay: Inhibition of ER-alpha (unknown origin) transcriptional activity expressed in ER-negative human SKBR3 cells coexpressing ERE assessed as increase in reporter gene activity at >50 uM after 40 hrs relative to control; type: cell-based; parameters: scale not given: the % may be the effect or the level left; conditions: SK-BR-3
In short: (§2)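 ER-negative SKBR3 cells cotransfected with 3xERE-TATA-luciferase, RST7-ERα and pCMV-β-gal for normalization. […] Scored as >50% decrease or increase at <20, 20–50 or >50 μM, or <20% change. 4-hydroxytamoxifen as antagonist control. Cell death above 50 μM flagged.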

[4] = target: T1, Estrogen receptor (Homo sapiens); assay: Inhibition of ER-alpha (unknown origin) transcriptional activity expressed in ER-negative human SKBR3 cells coexpressing ERE assessed as change in reporter gene activity after 40 hrs in presence of estradiol relative to control; type: cell-based; parameters: concentration or dose not given beside the values; conditions: SK-BR-3; in short: as §2
[5] = target: T1, Estrogen receptor (Homo sapiens); assay: Inhibition of ER-alpha (unknown origin) transcriptional activity expressed in ER-negative human SKBR3 cells coexpressing ERE assessed as change in reporter gene activity after 40 hrs relative to control; type: cell-based; parameters: concentration or dose not given beside the values; conditions: SK-BR-3; in short: as §2
[6] = target: T1, Estrogen receptor (Homo sapiens); assay: Competitive inhibition of ER-alpha (unknown origin)-GRIP1 interaction expressed in human HepG2 cells assessed as increase in reporter gene activity at >50 uM after 40 hrs relative to control; type: cell-based; parameters: scale not given: the % may be the effect or the level left; in short: as §1
[7] = target: T1, Estrogen receptor (Homo sapiens); assay: Inhibition of ER-alpha (unknown origin) transcriptional activity expressed in ER-negative human SKBR3 cells coexpressing ERE assessed as increase in reporter gene activity at <20 uM after 40 hrs relative to control; type: cell-based; parameters: scale not given: the % may be the effect or the level left; conditions: SK-BR-3; in short: as §2
[8] = test system: HepG2; assay: Cytotoxicity against human HepG2 cells expressing ER-alpha coexpressing GRIP1 assessed as cell death at >50 uM in presence of estradiol; type: cell-based; in short: as §1
[9] = test system: HepG2; assay: Cytotoxicity against human HepG2 cells expressing ER-alpha coexpressing GRIP1 assessed as cell death at >50 uM; type: cell-based; in short: as §1
[10] = target: T1, Estrogen receptor (Homo sapiens); assay: Competitive inhibition of ER-alpha (unknown origin)-GRIP1 interaction expressed in human HepG2 cells assessed as increase in reporter gene activity at <20 uM after 40 hrs in presence of estradiol relative to control; type: cell-based; parameters: scale not given: the % may be the effect or the level left; in short: as §1
[11] = target: T1, Estrogen receptor (Homo sapiens); assay: Competitive inhibition of ER-alpha (unknown origin)-GRIP1 interaction expressed in human HepG2 cells assessed as increase in reporter gene activity at <20 uM after 40 hrs relative to control; type: cell-based; parameters: scale not given: the % may be the effect or the level left; in short: as §1
[12] = target: T1, Estrogen receptor (Homo sapiens); assay: Competitive inhibition of ER-alpha (unknown origin)-GRIP1 interaction expressed in human HepG2 cells assessed as decrease in reporter gene activity at less than 20 uM after 40 hrs relative to control; parameters: scale not given: the % may be the effect or the level left
[13] = target: T1, Estrogen receptor (Homo sapiens); assay: Inhibition of ER-alpha (unknown origin) transcriptional activity expressed in ER-negative human SKBR3 cells coexpressing ERE assessed as increase in reporter gene activity at 20 to 50 uM after 40 hrs relative to control; type: cell-based; parameters: scale not given: the % may be the effect or the level left; conditions: SK-BR-3; in short: as §2
[14] = target: T1, Estrogen receptor (Homo sapiens); assay: Competitive inhibition of ER-alpha (unknown origin)-GRIP1 interaction expressed in human HepG2 cells assessed as decrease in reporter gene activity at >50 uM after 40 hrs in presence of estradiol relative to control; type: cell-based; parameters: scale not given: the % may be the effect or the level left; in short: as §1
[15] = Cytotoxicity against ER-negative human SKBR3 cells expressing ER-alpha coexpressing ERE assessed as cell death at >50 uM; type: cell-based; conditions: sk-br-3; in short: as §2
[16] = Cytotoxicity against ER-negative human SKBR3 cells expressing ER-alpha coexpressing ERE assessed as cell death at >50 uM in presence of estradiol; type: cell-based; conditions: sk-br-3; in short: as §2

Row | Activity [1] | Activity [2] | Activity [3] | Activity [4] | Activity [6] | SMILES | also measured
1 | < 20% | < 20% | > 50% | < 20% | – | CCOC(=O)COc1ccc(-c2ccc(O)c(Cc3ccc4ccccc4c3)c2)cc1Cc1ccc2ccccc2c1 | –
2 | – | < 20% | > 50% | < 20% | > 50% | CCCCCCCc1cc(-c2ccc(OCC(=O)OCC)c(CCCCCCC)c2)ccc1OCCN(C)C | –
3 | < 20% | < 20% | – | < 20% | – | CCOC(=O)COc1ccc(-c2ccc(O)c(Cc3ccc(-c4ccccc4)cc3)c2)cc1Cc1ccc(-c2ccccc2)cc1 | Activity [7]: > 50%
4 | – | < 20% | – | < 20% | > 50% | CCOC(=O)COc1ccc(-c2ccc(O)c(Cc3ccc4ccccc4c3)c2)cc1 | Activity [13]: > 50%; Activity [8]: Toxic; Activity [9]: Toxic
5 | – | < 20% | > 50% | < 20% | > 50% | CCCCCCCc1cc(-c2ccc(OCC(=O)OCC)cc2)ccc1O | Activity [8]: Toxic; Activity [9]: Toxic

The remaining lines, values behind:

Row | SMILES | Activity [1] | Activity [2] | Activity [3] | Activity [4] | Activity [6] | also measured
6 | CCCCCCCc1cc(-c2ccc(OCC(=O)OCC)c(CCCCCCC)c2)ccc1O | < 20% | < 20% | – | < 20% | – | Activity [5]: < 20%
7 | CCCCCCCc1cc(-c2ccc(OCC(=O)OCC)cc2)ccc1OCCN(C)C | – | < 20% | > 50% | < 20% | > 50% | –
8 | CCOC(=O)COc1ccc(-c2ccc(O)cc2)cc1Cc1ccc(-c2ccccc2)cc1 | – | < 20% | > 50% | < 20% | > 50% | Activity [8]: Toxic; Activity [9]: Toxic
9 | CCOC(=O)COc1ccc(-c2ccc(OCCN(C)C)c(Cc3ccc4ccccc4c3)c2)cc1 | – | – | – | < 20% | – | Activity [10]: > 50%; Activity [7]: > 50%; Activity [11]: > 50%
10 | CCOC(=O)COc1ccc(-c2ccc(OCCN(C)C)c(CC3CCCCC3)c2)cc1 | – | < 20% | – | < 20% | – | Activity [12]: > 50%; Activity [13]: > 50%
11 | CCCCCCCc1cc(-c2ccc(OCCN(C)C)cc2)ccc1OCC(=O)OCC | < 20% | – | – | < 20% | – | Activity [14]: > 50%; Activity [5]: < 20%
12 | CCOC(=O)COc1ccc(-c2ccc(O)c(CC3CCCCC3)c2)cc1 | < 20% | – | – | < 20% | – | Activity [7]: > 50%; Activity [15]: Toxic; Activity [14]: > 50%; Activity [16]: Toxic
